Publication PMC8266253 (Journal of Enzyme Inhibition and Medicinal Chemistry, 2021)
Changes are numbered by the printed parent chain. Where two headings read alike, the source gives them in different places.

Experiments:
AKR1C1 = molecular target: T1, AKR1C1 (Homo sapiens, UniProt Q04828); assay: Inhibition assay for recombinant AKR1C1; assay type: biochemical; conditions: for inhibition at 10 µM: pH 9, read-out: AKR1C1 Inhibition (%) 10 μM
T1 sequence (Q04828 1-323): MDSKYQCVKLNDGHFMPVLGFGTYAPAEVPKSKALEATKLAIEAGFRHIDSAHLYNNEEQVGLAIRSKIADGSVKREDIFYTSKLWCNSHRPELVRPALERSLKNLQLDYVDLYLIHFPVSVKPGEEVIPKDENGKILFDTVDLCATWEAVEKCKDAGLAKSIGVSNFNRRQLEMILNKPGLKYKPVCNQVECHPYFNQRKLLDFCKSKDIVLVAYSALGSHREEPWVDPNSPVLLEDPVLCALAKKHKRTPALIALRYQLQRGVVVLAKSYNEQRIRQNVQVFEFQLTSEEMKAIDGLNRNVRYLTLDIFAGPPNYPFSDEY
Summary of the method: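 Human recombinant AKR1C1 oxidising 1-acenaphthenol (90 µM final) with 2.3 mM NAD⁺, in 0.09 M potassium phosphate pH 9.0, 0.005% Triton X-114, 0.05% DMSO. Test compound is added in DMSO, and 0.1 µM enzyme starts the reaction. NADH rise at 340 nm gives initial velocities. Runs are in duplicate, two independent experiments. IC50 comes from residual activity vs log inhibitor; inhibition type, KM, KI and α come from kinetic fitting.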

AKR1C2 = molecular target: T2, AKR1C2 (Homo sapiens, UniProt P52895); assay: Inhibition assay for recombinant AKR1C2; assay type: biochemical; conditions: for inhibition at 10 µM: pH 9, read-out: AKR1C2 Inhibition (%) 10 μM
T2 sequence (P52895 1-323): T1 sequence (Q04828 1-323) with T38V, R47H, L54V, C87S, V151M, R170H, Q172L
Summary of the method: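 Rates are followed as NADH absorbance increase at 340 nm, with recombinant AKR1C2 (0.3 µM, added last) and 180 µM final 1-acenaphthenol. The mix is 2.3 mM NAD⁺, 0.09 M potassium phosphate pH 9.0, 0.005% Triton X-114 and 0.05% DMSO, plus test compound in DMSO. Duplicates, two independent experiments. IC50 is fitted from residual activity vs log concentration; inhibition mode, KM, KI and α are fitted from kinetics.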

[1] = pH 9, read-out: AKR1C1 Inhibition (%) 100 μM
[2] = pH 9, read-out: AKR1C2 Inhibition (%) 100 μM

| SMILES | IC50 (AKR1C1) [nM] | inhibition at 10 µM (AKR1C1) [%] | inhibition at 100 µM (AKR1C1; [1]) [%] | IC50 (AKR1C2) [nM] | inhibition at 10 µM (AKR1C2) [%] | inhibition at 100 µM (AKR1C2; [2]) [%] | Ki (AKR1C1) [nM] | Type of inhibition of AKR1C1 (AKR1C1; kinetic studies) | inhibition at 100 µM (AKR1C1; read-out: Biological activity AKR1C1 (biological inhibition at 100 μM)) [%] | inhibition at 100 µM (AKR1C2; read-out: Biological activity AKR1C2 (biological inhibition at 100 μM)) [%] |
| --- | --- | --- | --- | --- | --- | --- | --- | --- | --- | --- |
| C[C@@]12CC[C@@H]3c4cc(Br)c(O)c(Cl)c4CC[C@H]3[C@@H]1CCC2=O [2_2Br,4Cl, 2-bromo-4-chloro-3-hydroxy-13α-oestra-1,3,5(10)-trien-17-one] | 1700 | 80 | 92.3 | 3100 | 80 | 99 | – | – | – | – |
| C[C@@]12CC[C@@H]3c4cc(Cl)c(O)c(I)c4CC[C@H]3[C@@H]1CCC2=O [2_2Cl,4I, 2-chloro-3-hydroxy-4-iodo-13α-oestra-1,3,5(10)-trien-17-one] | – | 50 | 82.6 | 4600 | 73 | 89.2 | – | – | – | – |
| C[C@@]12CC[C@@H]3c4cc(I)c(O)c(Br)c4CC[C@H]3[C@@H]1CCC2=O [2_2I,4Br, 4-bromo-3-hydroxy-2-iodo-13α-oestra-1,3,5(10)-trien-17-one] | 700 | 90.7 | 93.4 | – | 59.5 | 74.7 | 570 | mixed type of inhibition | 93.4 | 74.7 |
| C[C@@]12CC[C@@H]3c4cc(I)c(O)c(Cl)c4CC[C@H]3[C@@H]1CCC2=O [2_2I,4Cl, 4-chloro-3-hydroxy-2-iodo-13α-oestra-1,3,5(10)-trien-17-one] | 800 | 90 | 99 | 7100 | 73 | 87.5 | – | – | – | – |

Results, then the compound that gave them:

| IC50 (AKR1C1) [nM] | inhibition at 10 µM (AKR1C1) [%] | inhibition at 100 µM (AKR1C1; [1]) [%] | IC50 (AKR1C2) [nM] | inhibition at 10 µM (AKR1C2) [%] | inhibition at 100 µM (AKR1C2; [2]) [%] | Ki (AKR1C1) [nM] | Type of inhibition of AKR1C1 (AKR1C1; kinetic studies) | inhibition at 100 µM (AKR1C1; read-out: Biological activity AKR1C1 (biological inhibition at 100 μM)) [%] | inhibition at 100 µM (AKR1C2; read-out: Biological activity AKR1C2 (biological inhibition at 100 μM)) [%] | SMILES |
| --- | --- | --- | --- | --- | --- | --- | --- | --- | --- | --- |
| 7200 | 67 | 100 | 4400 | 75 | 100 | – | – | – | – | C[C@@]12CC[C@@H]3c4cc(Br)c(O)c(I)c4CC[C@H]3[C@@H]1CCC2=O [2_2Br,4I, 2-bromo-3-hydroxy-4-iodo-13α-oestra-1,3,5(10)-trien-17-one] |
| 1900 | 80 | 93.9 | – | 65 | 91.9 | – | – | – | – | C[C@@]12CC[C@@H]3c4cc(Cl)c(O)c(Br)c4CC[C@H]3[C@@H]1CCC2=O [2_2Cl,4Br, 4-bromo-2-chloro-3-hydroxy-13α-oestra-1,3,5(10)-trien-17-one] |
